Test results taken from ChEMBL document CHEMBL4270599, “Synthesis of a 3'-C-ethynyl-β-d-ribofuranose purine nucleoside library: Discovery of C7-deazapurine analogs as potent antiproliferative nucleosides” (Eur J Med Chem, 2018).
pIC50: −log10 of the molar value.

Experiments:
MCF7 [1] = assay: Growth inhibition of human MCF7 cells assessed as cell growth at 10^-8 M incubated for 48 hrs by sulforhodamine B assay relative to control; type: functional; settings: MCF7, 48 h, read-out: Activity
NCI-H23 [2] = assay: Growth inhibition of human NCI-H23 cells assessed as cell growth at 10^-7 M incubated for 48 hrs by sulforhodamine B assay relative to control; type: functional; settings: NCI-H23, 48 h, read-out: Activity
UACC-62 = assay: Cytotoxicity against human UACC62 cells after 48 hrs by SRB assay; type: functional; settings: UACC-62, 48 h
DU-145 [3] = assay: Growth inhibition of human DU145 cells assessed as cell growth at 10^-5 M incubated for 48 hrs by sulforhodamine B assay relative to control; type: functional; settings: DU-145, 48 h, read-out: Activity
PC-3 = assay: Cytotoxicity against human PC3 cells after 48 hrs by SRB assay; type: functional; settings: PC-3, 48 h; for CC50: read-out: LC50 (the source's name)
HOP-62 [4] = assay: Growth inhibition of human HOP62 cells assessed as cell growth at 10^-8 M incubated for 48 hrs by sulforhodamine B assay relative to control; type: functional; settings: HOP-62, 48 h, read-out: Activity
ACHN = assay: Growth inhibition of human ACHN cells assessed as cell growth at 10^-7 M incubated for 48 hrs by sulforhodamine B assay relative to control; type: functional; settings: read-out: Activity
OVCAR-5 = assay: Growth inhibition of human OVCAR5 cells assessed as cell growth at 10^-5 M incubated for 48 hrs by sulforhodamine B assay relative to control; type: functional; settings: OVCAR-5, 48 h, read-out: Activity
NCI-H23 [5] = assay: Growth inhibition of human NCI-H23 cells assessed as cell growth at 10^-8 M incubated for 48 hrs by sulforhodamine B assay relative to control; type: functional; settings: NCI-H23, 48 h, read-out: Activity
NCI/ADR-RES = assay: Growth inhibition of human NCI/ADR-RES cells assessed as cell growth at 10^-6 M incubated for 48 hrs by sulforhodamine B assay relative to control; type: functional; settings: read-out: Activity
OVCAR-4 [6] = assay: Growth inhibition of human OVCAR4 cells assessed as cell growth at 10^-6 M incubated for 48 hrs by sulforhodamine B assay relative to control; type: functional; settings: OVCAR-4, 48 h, read-out: Activity
MCF7 [7] = assay: Growth inhibition of human MCF7 cells assessed as cell growth at 10^-7 M incubated for 48 hrs by sulforhodamine B assay relative to control; type: functional; settings: MCF7, 48 h, read-out: Activity
Malme-3M = assay: Growth inhibition of human MALME-3M cells assessed as cell growth at 10^-7 M incubated for 48 hrs by sulforhodamine B assay relative to control; type: functional; settings: read-out: Activity
SR [8] = assay: Growth inhibition of human SR cells assessed as cell growth at 10^-6 M incubated for 48 hrs by sulforhodamine B assay relative to control; type: functional; settings: read-out: Activity
MDA-MB-231 = assay: Growth inhibition of human MDA-MB-231 cells assessed as cell growth at 10^-8 M incubated for 48 hrs by sulforhodamine B assay relative to control; type: functional; settings: MDA-MB-231, 48 h, read-out: Activity
786-0 = assay: Growth inhibition of human 786-0 cells assessed as cell growth at 10^-8 M incubated for 48 hrs by sulforhodamine B assay relative to control; type: functional; settings: 786-0, 48 h, read-out: Activity
SNB-19 = assay: Growth inhibition of human SNB19 cells assessed as cell growth at 10^-5 M incubated for 48 hrs by sulforhodamine B assay relative to control; type: functional; settings: SNB-19, 48 h, read-out: Activity
SR [9] = assay: Growth inhibition of human SR cells assessed as cell growth at 10^-8 M incubated for 48 hrs by sulforhodamine B assay relative to control; type: functional; settings: read-out: Activity
HOP-62 [10] = assay: Cytotoxicity against human HOP62 cells after 48 hrs by SRB assay; type: functional; settings: HOP-62, 48 h
IGROV-1 = assay: Growth inhibition of human IGROV1 cells assessed as cell growth at 10^-8 M incubated for 48 hrs by sulforhodamine B assay relative to control; type: functional; settings: IGROV-1, 48 h, read-out: Activity
KM12 = assay: Growth inhibition of human KM12 cells assessed as cell growth at 10^-5 M incubated for 48 hrs by sulforhodamine B assay relative to control; type: functional; settings: KM12, 48 h, read-out: Activity
EKVX = assay: Growth inhibition of human EKVX cells assessed as cell growth at 10^-8 M incubated for 48 hrs by sulforhodamine B assay relative to control; type: functional; settings: read-out: Activity
DU-145 [11] = assay: Growth inhibition of human DU145 cells assessed as cell growth at 10^-7 M incubated for 48 hrs by sulforhodamine B assay relative to control; type: functional; settings: DU-145, 48 h, read-out: Activity
MCF7 [12] = assay: Cytotoxicity against human MCF7 cells after 48 hrs by SRB assay; type: functional; settings: MCF7, 48 h
CCRF-CEM [13] = assay: Growth inhibition of human CCRF-CEM cells assessed as cell growth at 10^-7 M incubated for 48 hrs by sulforhodamine B assay relative to control; type: functional; settings: read-out: Activity
[14] = Antiproliferative activity against HMVEC-d cells after 4 days by Coulter counter method; type: cell-based; settings: Homo sapiens, 96 h
Procedure, shortened: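 Primary HUVEC, primary HMVEC-d and the HMEC-1 line seeded at 20,000 cells/well in gelatin-coated plates in EC growth medium (EGM2). After overnight incubation, 5-fold compound dilutions added. Cells proliferated four days with compound, then trypsinized and counted by Coulter counter to derive IC₅₀.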

SK-MEL-5 = assay: Growth inhibition of human SK-MEL-5 cells assessed as cell growth at 10^-8 M incubated for 48 hrs by sulforhodamine B assay relative to control; type: functional; settings: SK-MEL-5, 48 h, read-out: Activity
A549 = assay: Growth inhibition of human A549/ATCC cells assessed as cell growth at 10^-8 M incubated for 48 hrs by sulforhodamine B assay relative to control; type: functional; settings: A549, 48 h, read-out: Activity
DU-145 [15] = assay: Growth inhibition of human DU145 cells assessed as cell growth at 10^-4 M incubated for 48 hrs by sulforhodamine B assay relative to control; type: functional; settings: DU-145, 48 h, read-out: Activity
CCRF-CEM [16] = assay: Growth inhibition of human CCRF-CEM cells assessed as cell growth at 10^-5 M incubated for 48 hrs by sulforhodamine B assay relative to control; type: functional; settings: read-out: Activity
SF-539 = assay: Growth inhibition of human SF539 cells assessed as cell growth at 10^-7 M incubated for 48 hrs by sulforhodamine B assay relative to control; type: functional; settings: SF-539, 48 h, read-out: Activity
SF-268 = assay: Growth inhibition of human SF268 cells assessed as cell growth at 10^-8 M incubated for 48 hrs by sulforhodamine B assay relative to control; type: functional; settings: SF-268, 48 h, read-out: Activity
OVCAR-4 [17] = assay: Cytotoxicity against human OVCAR4 cells after 48 hrs by SRB assay; type: functional; settings: OVCAR-4, 48 h; for CC50: read-out: pLC50 (the source's name) (converted)
[18] = read-out: LC50 (the source's name)
[19] = read-out: pLC50 (the source's name) (converted)

Structure (SMILES): C#C[C@@]1(O)[C@@H](CO)O[C@@H](n2cc(I)c3c(N)ncnc32)[C@@H]1O
- growth at 0.01 µM (MCF7 [1]): 35 to 54%
- growth at 0.1 µM (NCI-H23 [2]): 67 to 75%
- GI50 (UACC-62; read-out: GI50): 0.573 to 0.659 µM
- CC50 (UACC-62; [18]): 6.63 to 24.5 µM
- TGI (UACC-62; read-out: TGI): 2.38 to 3.23 µM
- growth at 10 µM (DU-145 [3]): 8 to 11%
- GI50 (PC-3; read-out: GI50): 0.0663 to 0.0861 µM
- CC50 (PC-3): > 100 µM
- TGI (PC-3; read-out: TGI): 14.5 to 100 µM
- growth at 0.01 µM (HOP-62 [4]): 83 to 89%
- growth at 0.1 µM (ACHN): 72%
- growth at 10 µM (OVCAR-5): 2 to 6%
- growth at 0.01 µM (NCI-H23 [5]): 87 to 91%
- growth at 1 µM (NCI/ADR-RES): 4 to 7%
- growth at 1 µM (OVCAR-4 [6]): 38 to 53%
- growth at 0.1 µM (MCF7 [7]): 18 to 25%
- growth at 0.1 µM (Malme-3M): 78 to 99%
- growth at 1 µM (SR [8]): 21 to 24%
- growth at 0.01 µM (MDA-MB-231): 96 to 100%
- growth at 0.01 µM (786-0): 87 to 98%
- growth at 10 µM (SNB-19): 2 to 3%
- growth at 0.01 µM (SR [9]): 94 to 96%
- GI50 (HOP-62 [10]; read-out: GI50): 0.367 to 1.52 µM
- CC50 (HOP-62 [10]; [18]): > 100 µM
- TGI (HOP-62 [10]; read-out: TGI): 6.28 to 12 µM
- growth at 0.01 µM (IGROV-1): 39 to 60%
- growth at 10 µM (KM12): 3 to 12%
- growth at 0.01 µM (EKVX): 79 to 90%
- growth at 0.1 µM (DU-145 [11]): 50 to 57%
- TGI (MCF7 [12]; read-out: TGI): > 100 µM
- CC50 (MCF7 [12]; [19]): > 100 µM
- TGI (MCF7 [12]; read-out: pTGI (converted)): > 100 µM
- growth at 0.1 µM (CCRF-CEM [13]): 72 to 74%
- pIC50 [14]: > 8.89
- growth at 0.01 µM (SK-MEL-5): 87 to 94%
- growth at 0.01 µM (A549): 90 to 92%
- growth at 100 µM (DU-145 [15]): 7 to 10%
- growth at 10 µM (CCRF-CEM [16]): 5 to 6%
- growth at 0.1 µM (SF-539): 75 to 82%
- growth at 0.01 µM (SF-268): 92%
- GI50 (OVCAR-4 [17]; read-out: GI50): 0.563 to 1.16 µM
- TGI (OVCAR-4 [17]; read-out: TGI): > 100 µM
- CC50 (OVCAR-4 [17]): > 100 µM
- TGI (OVCAR-4 [17]; read-out: pTGI (converted)): > 100 µM

Structure (SMILES): C#C[C@@]1(O)[C@@H](CO)O[C@@H](n2cc(F)c3c(N)ncnc32)[C@@H]1O
- growth at 0.01 µM (MCF7 [1]): 89%
- growth at 0.1 µM (NCI-H23 [2]): 91%
- TGI (UACC-62; read-out: TGI): 1.47 µM
- GI50 (UACC-62; read-out: pGI50 (converted)): 0.331 µM
- CC50 (UACC-62; [19]): 7.24 µM
- TGI (UACC-62; read-out: pTGI (converted)): 1.48 µM
- growth at 10 µM (DU-145 [3]): 1%
- CC50 (PC-3): > 100 µM
- TGI (PC-3; read-out: TGI): 3.24 µM
- GI50 (PC-3; read-out: pGI50 (converted)): 0.295 µM
- TGI (PC-3; read-out: pTGI (converted)): 3.24 µM
- growth at 0.01 µM (HOP-62 [4]): 90%
- growth at 0.1 µM (ACHN): 75%
- growth at 10 µM (OVCAR-5): 5%
- growth at 0.01 µM (NCI-H23 [5]): 97%
- growth at 1 µM (NCI/ADR-RES): 22%
- growth at 1 µM (OVCAR-4 [6]): 50%
- growth at 0.1 µM (MCF7 [7]): 51%
- growth at 0.1 µM (Malme-3M): 98%
- growth at 1 µM (SR [8]): 9%
- growth at 0.01 µM (MDA-MB-231): 99%
- growth at 0.01 µM (786-0): 94%
- growth at 10 µM (SNB-19): 7%
- growth at 0.01 µM (SR [9]): 101%
- TGI (HOP-62 [10]; read-out: TGI): 7.79 µM
- GI50 (HOP-62 [10]; read-out: pGI50 (converted)): 0.575 µM
- CC50 (HOP-62 [10]; [19]): > 100 µM
- TGI (HOP-62 [10]; read-out: pTGI (converted)): 7.76 µM
- growth at 0.01 µM (IGROV-1): 105%
- growth at 10 µM (KM12): 7%
- growth at 0.01 µM (EKVX): 94%
- growth at 0.1 µM (DU-145 [11]): 92%
- CC50 (MCF7 [12]; [18]): > 100 µM
- GI50 (MCF7 [12]; read-out: pGI50 (converted)): 0.102 µM
- growth at 0.1 µM (CCRF-CEM [13]): 81%
- pIC50 [14]: > 8.89
- growth at 0.01 µM (SK-MEL-5): 92%
- growth at 0.01 µM (A549): 93%
- growth at 100 µM (DU-145 [15]): -4%
- growth at 10 µM (CCRF-CEM [16]): 5%
- growth at 0.1 µM (SF-539): 107%
- growth at 0.01 µM (SF-268): 100%
- TGI (OVCAR-4 [17]; read-out: TGI): 8.67 µM
- GI50 (OVCAR-4 [17]; read-out: pGI50 (converted)): 1 µM
- CC50 (OVCAR-4 [17]): > 100 µM
- TGI (OVCAR-4 [17]; read-out: pTGI (converted)): 8.71 µM
